Laboratory results from ChEMBL document CHEMBL1811814, “Synthesis and evaluation of indole, pyrazole, chromone and pyrimidine based conjugates for tumor growth inhibitory activities--development of highly efficacious cytotoxic agents” (Eur J Med Chem, 2010).

Legend:
Type in all cases: functional
[1] = system: SNB-75; assay: Growth inhibition of human SNB75 cells assessed tumor cell growth at 10^-5 M; design: scale not given: the % may be the effect or the level left
Method in brief: (§1)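 Single-dose screen at 10^-5 M across the 60 human tumor cell line panel, run to NCI standards. The value is the percent growth of each cell line in the presence of compound. Compounds active at this dose moved on to five-concentration testing (10^-4 to 10^-8 M).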

[2] = system: A498; assay: Growth inhibition of human A498 cells
[3] = system: SW-620; assay: Growth inhibition of human SW620 cells
[4] = system: SF-295; assay: Growth inhibition of human SF295 cells assessed tumor cell growth at 10^-5 M; design: scale not given: the % may be the effect or the level left
Method in brief: (§2)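 NCI 60-human-tumor-cell-line panel screen. Each compound was tested at a single concentration of 10^-5 M, and percent growth of tumor cells was recorded for each cell line. Growth inhibition was expressed from these percent-growth values.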

[5] = system: SF-539; assay: Growth inhibition of human SF539 cells assessed tumor cell growth at 10^-5 M; design: scale not given: the % may be the effect or the level left; method in brief: as §2
[6] = system: MDA-MB-435; assay: Growth inhibition of human MDA-MB-435 cells assessed tumor cell growth at 10^-5 M; design: scale not given: the % may be the effect or the level left; method in brief: as §2
[7] = system: Malme-3M; assay: Growth inhibition of human MALME-3M cells assessed tumor cell growth at 10^-5 M; design: scale not given: the % may be the effect or the level left; method in brief: as §2
[8] = system: SF-268; assay: Growth inhibition of human SF268 cells
[9] = system: CAKI-1; assay: Growth inhibition of human Caki1 cells
[10] = system: RXF 393; assay: Growth inhibition of human RXF393 cells
[11] = system: COLO 205; assay: Growth inhibition of human COLO205 cells
[12] = system: NCI-H460; assay: Growth inhibition of human NCI-H460 cells
[13] = Growth inhibition of human RPMI8266 cells
[14] = system: DU-145; assay: Growth inhibition of human DU145 cells assessed tumor cell growth at 10^-5 M; design: scale not given: the % may be the effect or the level left; method in brief: as §2
[15] = system: CAKI-1; assay: Growth inhibition of human Caki1 cells assessed tumor cell growth at 10^-5 M; design: scale not given: the % may be the effect or the level left; method in brief: as §2
[16] = Growth inhibition of human Hs 578T cells
[17] = system: HT-29; assay: Growth inhibition of human HT-29 cells assessed tumor cell growth at 10^-5 M; design: scale not given: the % may be the effect or the level left; method in brief: as §2
[18] = system: K562; assay: Growth inhibition of human K562 cells
[19] = system: SF-268; assay: Growth inhibition of human SF268 cells assessed tumor cell growth at 10^-5 M; design: scale not given: the % may be the effect or the level left; method in brief: as §2
[20] = system: MOLT-4; assay: Growth inhibition of human MOLT4 cells
[21] = system: MDA-MB-231; assay: Growth inhibition of human MDA-MB-231 cells
[22] = system: SK-OV-3; assay: Growth inhibition of human SKOV3 cells assessed tumor cell growth at 10^-5 M; design: scale not given: the % may be the effect or the level left; method in brief: as §2
[23] = system: PC-3; assay: Growth inhibition of human PC3 cells assessed tumor cell growth at 10^-5 M; design: scale not given: the % may be the effect or the level left; method in brief: as §2
[24] = system: IGROV-1; assay: Growth inhibition of human IGROV1 cells
Method in brief: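 Follow-up panel testing at five concentrations (10^-4, 10^-5, 10^-6, 10^-7 and 10^-8 M) across the 60 human tumor cell lines. GI50 was obtained for each line from the concentration-response data, with the panel average GI50 also reported.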

[25] = system: TK-10; assay: Growth inhibition of human TK10 cells assessed tumor cell growth at 10^-5 M; design: scale not given: the % may be the effect or the level left; method in brief: as §1
[26] = system: IGROV-1; assay: Growth inhibition of human IGROV1 cells assessed tumor cell growth at 10^-5 M; design: scale not given: the % may be the effect or the level left; method in brief: as §2
[27] = system: SR; assay: Growth inhibition of human SR cells assessed tumor cell growth at 10^-5 M; design: scale not given: the % may be the effect or the level left; method in brief: as §1
[28] = system: NCI-H522; assay: Growth inhibition of human NCI-H522 cells
[29] = system: A549; assay: Growth inhibition of human A549 cells
[30] = system: BT-549; assay: Growth inhibition of human BT549 cells assessed tumor cell growth at 10^-5 M; design: scale not given: the % may be the effect or the level left; method in brief: as §2
[31] = system: 786-0; assay: Growth inhibition of human 786-0 cells
[32] = system: Malme-3M; assay: Growth inhibition of human MALME-3M cells
[33] = system: MOLT-4; assay: Growth inhibition of human MOLT4 cells assessed tumor cell growth at 10^-5 M; design: scale not given: the % may be the effect or the level left; method in brief: as §2
[34] = system: SK-MEL-28; assay: Growth inhibition of human SK-MEL-28 cells assessed tumor cell growth at 10^-5 M; design: scale not given: the % may be the effect or the level left; method in brief: as §2
[35] = system: SF-539; assay: Growth inhibition of human SF539 cells
[36] = Growth inhibition of human […] cells assessed tumor cell growth at 10^-5 M; design: scale not given: the % may be the effect or the level left; method in brief: as §2
[37] = system: UO-31; assay: Growth inhibition of human UO31 cells
[38] = system: UACC-257; assay: Growth inhibition of human UACC257 cells
[39] = system: UACC-257; assay: Growth inhibition of human UACC257 cells assessed tumor cell growth at 10^-5 M; design: scale not given: the % may be the effect or the level left; method in brief: as §1
[40] = system: HOP-62; assay: Growth inhibition of human HOP62 cells assessed tumor cell growth at 10^-5 M; design: scale not given: the % may be the effect or the level left; method in brief: as §2
[41] = system: U-251; assay: Growth inhibition of human U251 cells assessed tumor cell growth at 10^-5 M; design: scale not given: the % may be the effect or the level left; method in brief: as §1
[42] = system: HCC 2998; assay: Growth inhibition of human HCC2998 cells assessed tumor cell growth at 10^-5 M; design: scale not given: the % may be the effect or the level left; method in brief: as §2
[43] = system: OVCAR-3; assay: Growth inhibition of human OVCAR3 cells
[44] = system: CCRF-CEM; assay: Growth inhibition of human CCRF-CEM cells assessed tumor cell growth at 10^-5 M; design: scale not given: the % may be the effect or the level left; method in brief: as §2
[45] = system: UACC-62; assay: Growth inhibition of human UACC62 cells
[46] = system: HCT-15; assay: Growth inhibition of human HCT15 cells
[47] = system: OVCAR-5; assay: Growth inhibition of human OVCAR5 cells assessed tumor cell growth at 10^-5 M; design: scale not given: the % may be the effect or the level left; method in brief: as §2
[48] = system: SNB-19; assay: Growth inhibition of human SNB19 cells
[49] = system: RXF 393; assay: Growth inhibition of human RXF393 cells assessed tumor cell growth at 10^-5 M; design: scale not given: the % may be the effect or the level left; method in brief: as §2
[50] = system: T47D; assay: Growth inhibition of human T47D cells
[51] = system: HL-60(TB); assay: Growth inhibition of human HL-60(TB) cells
[52] = read-out: LC50 (the source's name)

Work on `CC1=NN(c2cccc(Cl)c2)C(=O)/C1=C\C=C\c1ccccc1` yielded an Activity [1] of 62.01%, a GI50 [2] of 17.7 µM and a CC50 [2, 52] of over 100 µM. For the same compound, the GI50 [3] was 1.7 µM, the CC50 [3, 52] was 6.7 µM and the Activity [4] was 101.1%. The Activity [5] was 21.62%, the Activity [6] was 13.63% and the Activity [7] was 115.91%. For the same compound, the GI50 [8] was 2.3 µM, the CC50 [8, 52] was over 100 µM and the GI50 [9] was 1.9 µM. The CC50 [9, 52] was over 100 µM, the GI50 [10] was 2.1 µM and the CC50 [10, 52] was 7.2 µM. It also gave a GI50 [11] of 2.3 µM, an LC50 [11] of over 100 µM and a GI50 [12] of 1.6 µM. It also gave a CC50 [12, 52] of 6.4 µM, a GI50 [13] of 2.8 µM and a CC50 [13, 52] of over 100 µM. For the same compound, the Activity [14] was 112.48%, the Activity [15] was 52.22% and the GI50 [16] was 1.6 µM. For the same compound, the CC50 [16, 52] was over 100 µM, the Activity [17] was -29.51% and the GI50 [18] was 2.8 µM. For the same compound, the CC50 [18, 52] was over 100 µM, the Activity [19] was 75.5% and the GI50 [20] was 3.1 µM. It also gave an LC50 [20] of over 100 µM, a GI50 [21] of 2.2 µM and a CC50 [21, 52] of over 100 µM. The Activity [22] was 48.42%, the Activity [23] was 45.45% and the GI50 [24] was 1.6 µM. For the same compound, the CC50 [24, 52] was 16.5 µM, the Activity [25] was 44.8% and the Activity [26] was 45.54%. It also gave an Activity [27] of 10.62%, a GI50 [28] of 2.6 µM and an LC50 (concentration killing 50% of cells) [28] of over 100 µM. For the same compound, the GI50 [29] was 16.2 µM, the CC50 [29, 52] was over 100 µM and the Activity [30] was 78.36%. It also gave a GI50 [31] of 2.1 µM, a CC50 [31, 52] of 10.2 µM and a GI50 [32] of 2.7 µM. The CC50 [32, 52] was over 100 µM, the Activity [33] was 28.39% and the Activity [34] was -76.48%. For the same compound, the GI50 [35] was 2.5 µM, the CC50 [35, 52] was over 100 µM and the Activity [36] was 15.38%. It also gave a GI50 [37] of 1.6 µM, a CC50 [37, 52] of 7.5 µM and a GI50 [38] of 2.1 µM. It also gave a CC50 [38, 52] of over 100 µM, an Activity [39] of 63.3% and an Activity [40] of 6.78%. It also gave an Activity [41] of -57.37%, an Activity [42] of 30.87% and a GI50 [43] of 2.1 µM. For the same compound, the CC50 [43, 52] was 8.9 µM, the Activity [44] was 2.35% and the GI50 [45] was 1.7 µM. It also gave a CC50 [45, 52] of 8.5 µM, a GI50 [46] of 2.2 µM and a CC50 [46, 52] of over 100 µM. The Activity [47] was 143.86%, the GI50 [48] was 5.6 µM and the CC50 [48, 52] was over 100 µM. The Activity [49] was -87.73%, the GI50 [50] was 2.2 µM and the CC50 [50, 52] was over 100 µM. It also gave a GI50 [51] of 3.1 µM and a CC50 [51, 52] of over 100 µM.
